Drawing on ChEMBL document CHEMBL4513216, “Probing the Open Global Health Chemical Diversity Library for Multistage-Active Starting Points for Next-Generation Antimalarials” (ACS Infect Dis, 2020), this text covers cytotoxicity for 39 molecules.

A short description of the series: Toxicity liver stage against HepG2, at 10uM. The series is classed as cell-based. On the set-up: test concentration 10 uM, cell line HepG2-A16-CD81EGFP. Particulars: human, HepG2-A16-CD81EGFP cells; read-out: INHIBITION
The method, boiled down:
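Uninfected HepG2-A16-CD81EGFP cells, 3 × 10^3 per well, 1536-well, plated on prespotted compound at 10 μM final, parasite-free screening media added to match infected plates; puromycin 10 μM positive, DMSO 0.5% negative; run in parallel with 48 h PbLuc assay at 37 °C, 5% CO2; viability by CellTiter-Glo luminescence, normalized to controls.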
`O=C(CCc1cc(O)no1)N1CCCC(OCc2cccnc2)C1` (centres undefined): the cytotoxicity at 10 µM is -12.7%.

On to `O=C(NCCc1cccs1)C1(N2CCCCC2)Cc2ccccc2C1`, for which the cytotoxicity at 10 µM was -4.86%.

Take `OC[C@@H](O)CN(CCC(F)(F)F)c1ncc(Cl)cn1`: the cytotoxicity at 10 µM turned out to be 12.8%.

For `O=C(C[C@@H]1COC[C@H]2CN(Cc3ccc(F)cc3)C[C@@H]12)N1CCCC1`, the cytotoxicity at 10 µM was 4.09%.

On to `O[C@@]1(CNCCOc2ccccc2)CCCN2CCCC[C@@H]21`, for which the cytotoxicity at 10 µM is -2.96%.

With `Cc1cccc(CN2C(=O)CCC23CCN(C(=O)c2ccco2)CC3)n1`, the cytotoxicity at 10 µM was determined as 4.17%.

For the molecule `Cc1nn2cc(CCNC(=O)c3cc(C(C)C)no3)nc2s1`, the cytotoxicity at 10 µM is -4.8%.

For `N#Cc1ccsc1C(=O)N1CCCCC1Cn1cccn1` (centres undefined), the cytotoxicity at 10 µM came out at 3.36%.

On to `CCCc1nn(Cc2csc(CC)n2)c(=O)o1`, for which the cytotoxicity at 10 µM is -43.1%.

On to `CCc1ccccc1CN1CCN(Cc2ncc[nH]2)[C@H]2CS(=O)(=O)C[C@H]21`, for which the cytotoxicity at 10 µM amounted to 2.03%.

On to `CN(Cc1cc(Br)cn1C)C(=O)c1cccnc1`, for which the cytotoxicity at 10 µM is -5.95%.

In the case of `CCCc1cncnc1N1CCC(NCCc2nc(O)cc(O)n2)CC1`, the cytotoxicity at 10 µM is 5.99%.

As for `CCN(Cc1ccc(C(C)=O)cc1)CC1CCOCC1`, the cytotoxicity at 10 µM is -2.69%.

Regarding `CC(NC(=O)Nc1cccnc1N1CCCC1)c1ccccn1` (centres undefined), the cytotoxicity at 10 µM was 8.05%.

Consider `Cc1cc(N2CCC(n3cc(CN4CCNCC4)nn3)CC2)ccn1`, for which the cytotoxicity at 10 µM is -1.83%.

Regarding `CCNC(=O)C1CCN(c2cc(CC)nc3ccnn23)C1` (centres undefined), the cytotoxicity at 10 µM is -8.24%.

For the molecule `O=C1C[C@@H]2CC[C@H](CN1)N2C1CCSCC1`, the cytotoxicity at 10 µM came to 0.915%.

For `COc1cccc(C(=O)N2C[C@@H](C(=O)O)[C@H](c3ccccc3C)C2)c1`, the cytotoxicity at 10 µM was 0.291%.

Take `Cn1ccc2c(C(=O)NC3CN4CCC3CC4)cccc21` (centres undefined): the cytotoxicity at 10 µM was -46.8%.

Consider `CNCC(=O)N1CC(c2cc(Nc3nc(C)cs3)nc(C)n2)C1`, for which the cytotoxicity at 10 µM was -21.2%.

As to `O=C(Cc1cccnc1)N1CCC2(CC1)CCN(C1CCOCC1)C2`, the cytotoxicity at 10 µM is -8.16%.

Consider `CCS(=O)(=O)NCc1nc(C)cc(N2CCOCC2)n1`, for which the cytotoxicity at 10 µM was -0.978%.

For `O=C(NC[C@H]1C[C@@H]2CCN1C[C@@H]2CN1CCCCC1)c1ccco1`, the cytotoxicity at 10 µM is 7.32%.

Take `O=c1[nH]c2c(c(=O)n1C1CCCCC1)CCC2Nc1ccccc1` (centres undefined): the cytotoxicity at 10 µM was determined as 0.795%.

Consider `Cn1nnc2c1C(COCc1ccccn1)CN(C(=O)c1ccsc1)C2` (centres undefined), for which the cytotoxicity at 10 µM stood at 13.6%.

Regarding `CN1C(=O)CC(C(=O)O)C12CCN(Cc1ccc(Cl)cc1F)CC2` (centres undefined), the cytotoxicity at 10 µM is -7.82%.

For `Cc1cc(C)c(CNC(=O)N2CCCC2c2ccc(F)cc2)c(=O)[nH]1` (centres undefined), the cytotoxicity at 10 µM came to 1.38%.

For the molecule `COc1cccc(CN(C)C(=O)CN2CCN(c3nccn3C)CC2)c1`, the cytotoxicity at 10 µM amounted to 14.3%.

On to `O=C(NCCO)c1sc2ncccc2c1C1CN(C2CCCC2)CCO1` (centres undefined), for which the cytotoxicity at 10 µM is 10.8%.

Turning to `COCC(c1cccc(C(F)(F)F)c1)N(C)C(=O)c1cnccn1` (centres undefined), the cytotoxicity at 10 µM is -11.7%.

Regarding `CC(=O)N1C[C@H]2CNC[C@@]2(C(=O)NCCNc2ccncc2C)C1`, the cytotoxicity at 10 µM was -6.4%.

Turning to `CCS(=O)(=O)c1ccc(N2CCC(NC(=O)c3ccccn3)CC2)cc1`, the cytotoxicity at 10 µM is 10.8%.

Consider `CN(C(=O)CCc1ccncc1)C1CCCN(CCc2ccccc2)C1` (centres undefined), for which the cytotoxicity at 10 µM is -13.5%.

On to `CCCn1ccnc1-c1nccn1CCn1cnnc1`, for which the cytotoxicity at 10 µM is -3.53%.

Turning to `CN(C)CCNC(=O)CCC1CCN(C(=O)c2ccc(Cl)cc2O)CC1`, the cytotoxicity at 10 µM is -11.7%.

Regarding `CCc1nn(C)c2[nH]nc(NC(=O)c3cccnc3OCC(C)C)c12`, the cytotoxicity at 10 µM was found to be 3.94%.

In the case of `CCS(=O)(=O)N[C@H]1CN(CC(C)(C)N2CCOCC2)C[C@@H]1C1CC1`, the cytotoxicity at 10 µM amounted to 1.04%.

`O=C(NCCc1ccccc1Cl)NCC1(O)CCSC1` (centres undefined): the cytotoxicity at 10 µM is -6.17%.

On to `CC1CCN(C(=O)c2cnc(CC3CCCN(C)C3)cn2)CC1` (centres undefined), for which the cytotoxicity at 10 µM is -11.7%.
